The target in series [1] is K18 tau fragment bearing the P301L mutation (K18PL) (Homo sapiens, UniProt P10636, P618L). The experiment in a line: Heparin-induced tau K18PL fibrillization assay monitored by thioflavine-T. The class given is biochemical.
Series [2] addresses tau40-promoted MT-polymerization (tubulin) (Homo sapiens, UniProt P10636). The experiment in a line: MT-assembly. The class given is biochemical. As to conditions: 50 μM compound, 30 μM tubulin, 20 μM tau40. A digest of the protocol: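 Wild-type full-length human tau40 (2N4R) was preincubated with test compound for 120 min at room temperature in RAB (100 mM MES pH 6.9, 1 mM […], 0.5 mM MgSO4). Bovine brain tubulin and GTP were then added. Final concentrations were 30 μM tubulin, 20 μM tau, 50 μM compound and 2 mM GTP, with a DMSO control. Polymerisation was followed at 37 °C by A340 every minute for 45 min.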

Series [3] is described as follows: Brain and plasma levels 1 h after i.p. administration. The class given is in vivo. The conditions noted are these: female, B6C3F1, mouse, brain, ip, 5 mg/kg, Brain level, mice, 5 mg/kg i.p. A digest of the protocol: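 Two-month-old female B6C3F1 mice, three per compound, given test compound 5 mg/kg i.p. and sampled at 1 h. Brain hemispheres were homogenised in 10 mM ammonium acetate pH 5.7 (1:2 w/v), and plasma was collected on EDTA. Samples were acetonitrile-extracted and quantified by LC-MS/MS (MRM, positive ESI) against spiked brain/plasma standards (4–4000 ng/mL) using a 1/x-weighted linear fit and triplicate injections.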

The nature of series [4]: Brain and plasma levels after oral administration. The class given is in vivo. The conditions noted are these: mice, oral gavage 5 mg/Kg. Put shortly:
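Female B6C3F1 mice, two months old, were dosed with test compound at 5 mg/kg by oral gavage. Brain homogenate (10 mM ammonium acetate pH 5.7, 1:2 w/v) and EDTA plasma were extracted with acetonitrile. Levels were measured by LC-MS/MS with MRM detection, quantified from matrix-matched standard curves (4–4000 ng/mL) by 1/x-weighted linear regression on the mean of triplicate injections.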

For series [5] the following is noted: Phase 2 study, 321 patients with mild or moderate AD; cited from earlier work.

SMILES strings stand for the structures.

K18 tau fragment bearing the P301L mutation (K18PL), sequence (P10636 561-689 P618L): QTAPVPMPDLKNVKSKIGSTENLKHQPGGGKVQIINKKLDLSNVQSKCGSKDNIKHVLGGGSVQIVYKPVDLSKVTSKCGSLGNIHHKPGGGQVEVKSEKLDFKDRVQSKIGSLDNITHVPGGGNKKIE
tau40-promoted MT-polymerization (tubulin), sequence (P10636 1-441 isoform P10636-8): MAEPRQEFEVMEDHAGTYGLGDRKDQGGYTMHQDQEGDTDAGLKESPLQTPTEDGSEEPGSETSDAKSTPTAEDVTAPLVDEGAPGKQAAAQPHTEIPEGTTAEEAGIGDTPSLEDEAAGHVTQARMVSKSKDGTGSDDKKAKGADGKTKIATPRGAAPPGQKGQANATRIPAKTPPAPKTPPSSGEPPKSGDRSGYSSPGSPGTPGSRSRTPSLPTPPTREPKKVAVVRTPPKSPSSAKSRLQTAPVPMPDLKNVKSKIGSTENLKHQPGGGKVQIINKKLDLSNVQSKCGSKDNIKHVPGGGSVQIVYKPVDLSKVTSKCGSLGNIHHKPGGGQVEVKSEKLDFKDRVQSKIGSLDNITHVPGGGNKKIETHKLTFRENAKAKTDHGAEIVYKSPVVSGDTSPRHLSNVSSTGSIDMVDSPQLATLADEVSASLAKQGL

For `CCOC(=O)c1nn(-c2ccc(Cl)cc2)c(=O)c2c(N)scc12` [Compound 8, Ethyl 5-amino-3-(4-chlorophenyl)-4-oxo-3,4-dihydrothieno[3,4-d]pyridazine-1-carboxylate], in series [1], the IC50 was 3.8 ± 1.6 µM. In series [2], the “Interference with the normal MT-stabilizing function of tau” value is reported as “did not appear to interfere”. In the same order, the values of `CC(C)OC(=O)c1nn(-c2ccc(Cl)cc2)c(=O)c2c(N)scc12` [Compound 10, Isopropyl 5-amino-3-(4-chlorophenyl)-4-oxo-3,4-dihydrothieno[3,4-d]pyridazine-1-carboxylate] are 1.6 ± 1.1 µM and “did not appear to interfere”. In series [1], `Nc1scc2c(C(=O)O)nn(-c3ccc(Cl)cc3)c(=O)c12` [Compound 11, 5-Amino-3-(4-chlorophenyl)-4-oxo-3,4-dihydrothieno[3,4-d]pyridazine-1-carboxylic acid] returned an IC50 of 5.4 ± 2.3 µM. Moreover, the “Interference with the normal MT-stabilizing function of tau” value in series [2] is “did not appear to interfere”. The molecule `CNC(=O)c1nn(-c2ccc(Cl)cc2)c(=O)c2c(N)scc12` [Compound 13, 5-Amino-3-(4-chlorophenyl)-N-methyl-4-oxo-3,4-dihydrothieno[3,4-d]pyridazine-1-carboxamide] had an IC50 in series [1] of 21.7 ± 16 µM. In series [1], `CCNC(=O)c1nn(-c2ccc(Cl)cc2)c(=O)c2c(N)scc12` [Compound 14, 5-Amino-3-(4-chlorophenyl)-N-ethyl-4-oxo-3,4-dihydrothieno[3,4-d]pyridazine-1-carboxamide] gave an IC50 of 6.9 ± 3.4 µM. This molecule came in with a concentration at 1 h in series [3] of more than 800 ng/g. For the molecule `CC(C)NC(=O)c1nn(-c2ccc(Cl)cc2)c(=O)c2c(N)scc12` [Compound 15, 5-Amino-3-(4-chlorophenyl)-N-isopropyl-4-oxo-3,4-dihydrothieno[3,4-d]pyridazine-1-carboxamide], in series [4], the “Brain concentration after oral administration” value is given as “significant concentrations”. Further, the midpoint of inhibition in series [1], the IC50, lay at 5.9 ± 4.7 µM. The molecule also had a concentration at 1 h in series [3] of more than 800 ng/g. `Nc1scc2c(C(=O)NC3CC3)nn(-c3ccc(Cl)cc3)c(=O)c12` [Compound 16, 5-Amino-3-(4-chlorophenyl)-N-cyclopropyl-4-oxo-3,4-dihydrothieno[3,4-d]pyridazine-1-carboxamide]: the “Brain concentration after oral administration” value in series [4] was “significant concentrations”. Moreover, in series [1], the IC50 came to 8.1 ± 5.7 µM. This molecule yielded a concentration at 1 h in series [3] of more than 800 ng/g. In series [1], `CN(C)C(=O)c1nn(-c2ccc(Cl)cc2)c(=O)c2c(N)scc12` [Compound 17, 5-Amino-3-(4-chlorophenyl)-N,N-dimethyl-4-oxo-3,4-dihydrothieno[3,4-d]pyridazine-1-carboxamide] had an IC50 of 20.5 ± 13.6 µM.

`CCN(C)C(=O)c1nn(-c2ccc(Cl)cc2)c(=O)c2c(N)scc12` [Compound 18, 5-Amino-3-(4-chlorophenyl)-N-ethyl-N-methyl-4-oxo-3,4-dihydrothieno[3,4-d]pyridazine-1-carboxamide] yielded an IC50 in series [1] of 32 ± 4.1 µM. The molecule `CC(C)NC(=O)c1nn(-c2ccc(Br)cc2)c(=O)c2c(N)scc12` [Compound 19, 5-Amino-3-(4-bromophenyl)-N-isopropyl-4-oxo-3,4-dihydrothieno[3,4-d]pyridazine-1-carboxamide] displayed an IC50 in series [1] of 3.1 ± 0.6 µM. For the molecule `CN(C)c1ccc2nc3ccc(=[N+](C)C)cc-3sc2c1` [methylene blue], the “Cognitive decline compared to placebo” value in series [5] was “significant reduction in cognitive decline”.

The values are drawn from article PMC2872922 (Journal of medicinal chemistry, 2010).
